Key:
Integrin alpha-V/beta-3 = Integrin alpha-V/beta-3 (Homo sapiens, UniProt P05106+P06756); experiment: Antagonistic activity for human vitronectin receptor (alphaV-beta3) from platelets; assay type: functional
Summary of the method: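 Competitive binding to human αvβ3 purified from platelets; a tritiated RGD peptide is the displaced ligand. Ki values are the means of two to three separate experiments, with typical assay variability of ±10%.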

HEK293 = experiment: Antagonistic activity was measured by the adhesion of HEK 293 cells transfected with human alphaV-beta3 to vitronectin-coated plates; assay type: functional, cell-based
Summary of the method: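 HEK 293 cells transfected with human αvβ3 are allowed to adhere to vitronectin-coated plates. IC50 comes from two experiments run in triplicate, with an internal reference standard included.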

[1] = (§1) Plasma clearance was measured in rat; assay type: ADME, organism-based; settings: plasma
Rattus norvegicus [2] = organism: Rattus norvegicus; experiment: Compound was measured for in vitro efficacy in blocking vitronectin-induced migration of rat aortic smooth muscle cells (RASMC); assay type: functional, cell-based
[3] = Biological half-life measured in plasma of rat; assay type: ADME, organism-based
[4] = Oral bioavailability in rat; assay type: ADME, organism-based; settings: in vivo
[5] = Biological half-life measured in plasma of rat; 22-25; assay type: ADME, organism-based
Rattus norvegicus [6] = organism: Rattus norvegicus; experiment: as §1; assay type: ADME, organism-based; settings: in vivo
[7] = Bioavailability was measured in rat after oral administration; 2-4; assay type: ADME, organism-based; settings: in vivo, read-out: Bioavailabiility
[8] = Biological half-life measured in plasma of rat; 9-16; assay type: ADME, organism-based
[9] = Bioavailability was measured in rat after oral administration; 3-7; assay type: ADME, organism-based; settings: in vivo, read-out: Bioavailabiility
Rattus norvegicus [10] = organism: Rattus norvegicus; experiment: Maximum plasma concentration of compound was measured in rat; assay type: ADME, organism-based; settings: in vivo

Integrin alpha-V/beta-3, sequence (P05106 27-788 limits assumed): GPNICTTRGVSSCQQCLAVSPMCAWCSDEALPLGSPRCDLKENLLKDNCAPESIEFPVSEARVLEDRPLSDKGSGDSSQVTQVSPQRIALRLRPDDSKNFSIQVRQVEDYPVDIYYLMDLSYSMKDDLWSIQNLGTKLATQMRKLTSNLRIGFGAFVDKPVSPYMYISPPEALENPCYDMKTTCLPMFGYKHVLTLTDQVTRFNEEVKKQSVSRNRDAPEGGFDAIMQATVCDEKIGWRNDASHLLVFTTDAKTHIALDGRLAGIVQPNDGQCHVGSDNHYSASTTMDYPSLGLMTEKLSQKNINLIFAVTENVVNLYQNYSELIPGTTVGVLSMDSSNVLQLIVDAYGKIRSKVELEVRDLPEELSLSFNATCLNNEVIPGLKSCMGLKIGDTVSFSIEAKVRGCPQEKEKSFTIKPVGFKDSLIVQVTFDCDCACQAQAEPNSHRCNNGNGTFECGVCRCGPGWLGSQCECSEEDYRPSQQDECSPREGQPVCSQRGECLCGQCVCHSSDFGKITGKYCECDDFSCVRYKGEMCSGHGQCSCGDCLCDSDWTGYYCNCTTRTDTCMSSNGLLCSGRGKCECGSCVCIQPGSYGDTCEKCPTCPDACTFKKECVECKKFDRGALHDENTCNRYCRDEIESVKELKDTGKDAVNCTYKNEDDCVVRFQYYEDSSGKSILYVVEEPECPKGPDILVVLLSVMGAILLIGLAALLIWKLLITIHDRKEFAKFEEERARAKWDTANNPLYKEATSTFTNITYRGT
Integrin alpha-V/beta-3, sequence (P06756 31-889 limits assumed): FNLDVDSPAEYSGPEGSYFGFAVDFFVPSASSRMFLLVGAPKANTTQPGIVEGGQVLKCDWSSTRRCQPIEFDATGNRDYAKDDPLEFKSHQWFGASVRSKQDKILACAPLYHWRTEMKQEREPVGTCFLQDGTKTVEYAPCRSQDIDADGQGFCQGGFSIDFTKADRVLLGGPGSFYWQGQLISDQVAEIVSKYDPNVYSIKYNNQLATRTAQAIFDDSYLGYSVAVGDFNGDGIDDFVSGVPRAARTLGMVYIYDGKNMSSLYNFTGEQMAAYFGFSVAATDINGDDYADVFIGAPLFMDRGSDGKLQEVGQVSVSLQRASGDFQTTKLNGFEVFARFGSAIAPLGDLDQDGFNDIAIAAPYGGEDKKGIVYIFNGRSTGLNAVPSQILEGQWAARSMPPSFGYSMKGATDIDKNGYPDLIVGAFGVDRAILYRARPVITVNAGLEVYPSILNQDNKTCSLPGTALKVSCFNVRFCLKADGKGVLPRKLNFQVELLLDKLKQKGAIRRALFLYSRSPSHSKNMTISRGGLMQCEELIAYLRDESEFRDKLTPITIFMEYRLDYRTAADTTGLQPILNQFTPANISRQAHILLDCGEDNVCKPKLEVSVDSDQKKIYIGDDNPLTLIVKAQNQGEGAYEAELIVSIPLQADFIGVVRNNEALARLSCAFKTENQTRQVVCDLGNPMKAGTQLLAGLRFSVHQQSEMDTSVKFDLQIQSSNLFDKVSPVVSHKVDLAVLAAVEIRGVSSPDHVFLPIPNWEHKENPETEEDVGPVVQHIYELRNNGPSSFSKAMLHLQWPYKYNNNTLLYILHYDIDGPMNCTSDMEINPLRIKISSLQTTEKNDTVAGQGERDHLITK
Integrin alpha-V/beta-3, sequence (P06756 891-1048 limits assumed): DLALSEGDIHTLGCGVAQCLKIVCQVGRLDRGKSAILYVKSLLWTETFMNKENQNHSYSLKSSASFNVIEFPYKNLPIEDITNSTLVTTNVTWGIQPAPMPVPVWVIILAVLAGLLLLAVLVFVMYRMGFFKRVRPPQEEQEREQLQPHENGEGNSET

Compound | Ki (Integrin alpha-V/beta-3) | IC50 (HEK293) | clearance [1] | IC50 (Rattus norvegicus [2]) | other results
Cc1ccc2nc(CN(C)C(=O)c3ccc4c(c3)CNC(=O)[C@H](CC(=O)O)N4)nc-2[nH]1 | 10 nM | 2500 nM | – | – | –
CN(Cc1nc2ccc[nH]c-2n1)C(=O)c1ccc2c(c1)CN(C)C(=O)[C@H](CC(=O)O)N2 | 3 nM | 270 nM | – | – | –
Cc1ccc2nc(CNC(=O)c3ccc4c(c3)CN(C)C(=O)[C@H](CC(=O)O)N4)nc-2[nH]1 | 45 nM | 9000 nM | 1.8 mL/min/kg | 1600 nM | half-life [3]: 92 min; bioavailability [4]: 8%
Cc1cc(C)c2[nH]c(CN(C)C(=O)c3ccc4c(c3)CN(C)C(=O)[C@H](CC(=O)O)N4)nc2n1 | 710 nM | – | – | – | –
Cc1ccc2[nH]c(CN(C)C(=O)c3ccc4c(c3)CN(C)C(=O)[C@H](CC(=O)O)N4)nc2n1 | 3 nM | 450 nM | 17 mL/min/kg | 170 nM | half-life [5]: 25 min; clearance (Rattus norvegicus [6]): 19 mL/min/kg; bioavailability [7]: 4%
CN(Cc1nc2ncncc2[nH]1)C(=O)c1ccc2c(c1)CN(C)C(=O)[C@H](CC(=O)O)N2 | 23 nM | 5000 nM | – | – | –
CN(Cc1nc2ccccc2[nH]1)C(=O)c1ccc2c(c1)CN(C)C(=O)[C@H](CC(=O)O)N2 | – | – | 35 mL/min/kg | 370 nM | half-life [8]: 16 min; bioavailability [9]: 7%; Cmax (Rattus norvegicus [10]): 819 ng/mL
Cc1ccc2[nH]c(CNC(=O)c3ccc4c(c3)CNC(=O)[C@H](CC(=O)O)N4)nc2n1 (racemic) | 90 nM | 20000 nM | – | – | –
COCCN1Cc2cc(C(=O)NCc3nc4ccc(C)[nH]c-4n3)ccc2N[C@@H](CC(=O)O)C1=O (racemic) | 50 nM | 10000 nM | – | – | –
CN(Cc1nc2cc[nH]nc-2n1)C(=O)c1ccc2c(c1)CN(C)C(=O)[C@H](CC(=O)O)N2 (racemic) | 19 nM | 1500 nM | – | – | –
CC(C)N1Cc2cc(C(=O)N(C)Cc3nc4ncccc4[nH]3)ccc2N[C@@H](CC(=O)O)C1=O (racemic) | 4 nM | 2000 nM | – | – | –
Cc1ccc2[nH]c(CNC(=O)c3ccc4c(c3)CN(Cc3ccccc3)C(=O)[C@H](CC(=O)O)N4)nc2n1 (racemic) | 60 nM | – | – | – | –
Cc1ccc2nc(CN(C)C(=O)c3ccc4c(c3)CN(Cc3ccccc3)C(=O)[C@H](CC(=O)O)N4)nc-2[nH]1 (racemic) | 13 nM | 160 nM | – | – | –
COCCN1Cc2cc(C(=O)N(C)Cc3nc4ncccc4[nH]3)ccc2N[C@@H](CC(=O)O)C1=O (racemic) | 2.5 nM | 500 nM | 31 mL/min/kg | 230 nM | Cmax (Rattus norvegicus [10]): 692 ng/mL; half-life [3]: 25 min; bioavailability [4]: 4%
CN(Cc1nc2ccc[nH]c-2n1)C(=O)c1ccc2c(c1)CN(CCC(C)(C)C)C(=O)[C@H](CC(=O)O)N2 (racemic) | 2.5 nM | 250 nM | 55 mL/min/kg | 470 nM | Cmax (Rattus norvegicus [10]): 555 ng/mL; half-life [3]: 14 min; bioavailability [4]: < 1%

— ChEMBL document CHEMBL1130667, “Discovery of an imidazopyridine-containing 1,4-benzodiazepine nonpeptide vitronectin receptor (alpha v beta 3) antagonist with efficacy in a restenosis model” (Bioorg Med Chem Lett, 1998)
